Results published in ChEMBL document CHEMBL1165914, “Characterization of 4-methyl-2-oxo-1,2-dihydroquinolin-6-yl acetate as an effective antiplatelet agent” (2010).
Calls of active or inactive are those of the source. The calls are words filed in the database; no cut-off is given here.

Tests used:
Homo sapiens [1] = species: Homo sapiens; test: Inhibition of human platelet CRTAase assessed as inhibition of acetylation of glutathione S-transferase; parameters: concentration or dose not given beside the values; conditions: concentration not given here
Method in brief: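 Platelet lysate as enzyme source. Acetoxy substrate preincubated with CRTAase and GST in potassium phosphate buffer pH 6.5, 37 °C, 10 min; GSH and CDNB then added and absorbance read at 340 nm. Activity unit is % inhibition of GST activity; mean of five observations.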

Rattus norvegicus [2] = test: Ex vivo antiplatelet activity in Sprague-Dawley rat platelets assessed as inhibition of ADP-induced platelet aggregation at 133 umole/kg, po after 24 hrs by aggregometry; type: functional, organism-based
Method in brief: (§1)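 Rats dosed orally and killed 24 h later. Blood taken by cardiac puncture and centrifuged as for PRP/PPP preparation (180g 10 min; 2500g 10 min). ADP- or AA-induced aggregation then measured by light-transmittance aggregometry.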

Rattus norvegicus [3] = test: Ex vivo antiplatelet activity in Sprague-Dawley rat platelets assessed as inhibition of arachidonic acid-induced platelet aggregation at 133 umole/kg, po after 24 hrs by aggregometry; type: functional, organism-based; method in brief: as §1
Rattus norvegicus [4] = test: Inhibition of COX1 in po dosed Sprague-Dawley rat after 24 hrs by ELISA; type: functional, organism-based
Platelet [5] = test: Antiplatelet activity in human platelet rich plasma assessed as inhibition of ADP-induced platelet aggregation measured for 6 mins by aggregometry; type: functional
Platelet [6] = test: Antiplatelet activity in human platelet rich plasma assessed as inhibition of arachidonic acid-induced platelet aggregation measured for 6 mins by aggregometry; type: functional
Homo sapiens [7] = species: Homo sapiens; test: Activation of human platelet NOS assessed as increase in nitric oxide level by flow cytometry
Method in brief: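 Platelets incubated with compounds, then intracellular NO measured by flow cytometry following the Imrich and Kobzik method.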

Rattus norvegicus [8] = test: Inhibition of COX1 in po dosed Sprague-Dawley rat after 24 hrs by ELISA relative to control; type: functional

Structure (SMILES)	inhibition (Homo sapiens [1])	inhibition (Platelet [5])	also measured
CCCCCCc1c(C)c2cc(OC(C)=O)ccc2[nH]c1=O	7%		
Cc1cc(=O)[nH]c2ccc(O)cc12	0%		inhibition (Rattus norvegicus [2]): inactive; inhibition (Rattus norvegicus [3]): inactive; inhibition (Rattus norvegicus [4]): inactive
CC(=O)Oc1cc(=O)[nH]c2ccccc12	0%		
CCOC(=O)Cn1c(=O)cc(C)c2ccc(OC(C)=O)cc21	10%	Active	
CC(=O)Oc1ccccc1C(=O)O			inhibition (Rattus norvegicus [2]): Active; inhibition (Rattus norvegicus [3]): Active; inhibition (Rattus norvegicus [4]): Active
CCCCCCc1c(C)c2ccc(OC(C)=O)cc2[nH]c1=O	2%		
CCc1c(C)c2cc(OC(C)=O)ccc2[nH]c1=O	26%		
CC(=O)Oc1ccc2[nH]c(=O)cc(C)c2c1	31%	Active	inhibition (Rattus norvegicus [2]): Active; inhibition (Platelet [6]): Active; inhibition (Rattus norvegicus [3]): Active; Activity (Homo sapiens [7]): Active; fold change (FC) (Rattus norvegicus [8]): 3.5
CC(=O)Oc1cccc2c(C)cc(=O)[nH]c12	12%	Active	Activity (Homo sapiens [7]): Active
CCCCCCc1c(C)c2cccc(OC(C)=O)c2[nH]c1=O	0%		
CCOC(=O)COc1cc(C)c2ccc(OC(C)=O)cc2n1	13.2%	inactive	
CCc1c(C)c2ccc(OC(C)=O)cc2[nH]c1=O	13%		
CCOC(=O)Cn1c(=O)cc(C)c2cc(OC(C)=O)ccc21	23%	Active	
CC(=O)Oc1ccc2c(C)cc(=O)[nH]c2c1	13.2%	Active	Activity (Homo sapiens [7]): Active
CCOC(=O)COc1cc(C)c2cc(OC(C)=O)ccc2n1	28.6%	inactive	
CCc1c(C)c2cccc(OC(C)=O)c2[nH]c1=O	11.5%		
